Active and inactive are the calls of the source. The rule behind the calls is not given here.
How the values were obtained:
Vaccinia virus = assay: Antiviral activity against Vaccinia virus infected in HEL cells assessed as reduction in viral cytopathic effect; assay type: functional, organism-based; details: Orthopoxvirus vaccinia
Method in brief: (§1)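 Confluent cell monolayers were infected with 100 CCID50 of virus (1 CCID50 is the dose infecting 50% of cultures) with test compound at varying concentrations (100, 20, … μM). CPE was scored once it was complete in untreated infected controls.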

[1] = Cytotoxicity against HEL cells assessed as alteration of cell morphology by microscopic method; assay type: cell-based; details: human
Method in brief: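 MCC is the lowest compound concentration giving a microscopically visible alteration of cell morphology.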

HEL = assay: Cytostatic activity against HEL cells after 3 days by Coulter counting method; assay type: cell-based; details: human, 72 h
Method in brief: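 HEL cells were seeded at 5 × 10^3 cells/well and grown for 24 h, then given medium with graded compound concentrations. After 3 days at 37 °C, cells were counted with a Coulter counter.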

Human alphaherpesvirus 1 [2] = assay: Antiviral activity against Human simplex virus 1 KOS infected in HEL cells assessed as reduction in viral cytopathic effect; assay type: functional, organism-based; details: Human alphaherpesvirus 1, KOS; method in brief: as §1
Human alphaherpesvirus 2 = assay: Antiviral activity against Human simplex virus 2 G infected in HEL cells assessed as reduction in viral cytopathic effect; assay type: functional, organism-based; details: Human alphaherpesvirus 2, strain G; method in brief: as §1
Human alphaherpesvirus 1 [3] = assay: Antiviral activity against thymidine kinase deficient acyclovir-resistant Human simplex virus 1 KOS infected in HEL cells assessed as reduction in viral cytopathic effect; assay type: functional, organism-based; details: Human alphaherpesvirus 1, KOS; method in brief: as §1
Human alphaherpesvirus 3 [4] = assay: Antiviral activity against thymidine kinase deficient Varicella zoster virus 07/1 infected in HEL cells assessed as reduction in viral plaque formation; assay type: functional, organism-based; details: Human alphaherpesvirus 3, 07/1, HEL
Method in brief: (§2)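 Confluent cultures were inoculated with 20 PFU of virus with compound at varying concentrations (100, 20, … μM). Plaques were counted once plaque formation was complete in untreated infected controls.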

Human betaherpesvirus 5 [5] = assay: Antiviral activity against Human cytomegalovirus Davis infected in HEL cells assessed as reduction in viral cytopathic effect; assay type: functional, organism-based; details: Human betaherpesvirus 5, Davis; method in brief: as §1
Sindbis virus = assay: Antiviral activity against Sindbis virus infected in African green monkey Vero cells assessed as reduction in viral cytopathic effect; assay type: functional, organism-based; method in brief: as §1
Human betaherpesvirus 5 [6] = assay: Antiviral activity against Human cytomegalovirus AD169 infected in HEL cells assessed as reduction in viral cytopathic effect; assay type: functional, organism-based; details: Human betaherpesvirus 5, AD169, HEL; method in brief: as §1
[7] = Selectivity index, ratio of CC50 for HEL cells to EC50 for Varicella zoster virus Oka infected in HEL cells; assay type: toxicity, cell-based; details: human, read-out: Ratio CC50/EC50
Method in brief: (§3)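 SI is CC50 divided by EC50. CC50 comes from the 3-day HEL Coulter-counter growth assay. EC50 comes from the VZV plaque-reduction assay (20 PFU inoculum).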

Coxsackievirus B4 [8] = assay: Antiviral activity against Coxsackievirus B4 infected in African green monkey Vero cells assessed as reduction in viral cytopathic effect; assay type: functional, organism-based; method in brief: as §1
[9] = test system: Respiratory syncytial virus; assay: Antiviral activity against Respiratory syncytial virus infected in human HeLa cells assessed as reduction in viral cytopathic effect; assay type: functional, organism-based; method in brief: as §1
Human alphaherpesvirus 3 [10] = assay: Antiviral activity against Varicella zoster virus Oka infected in HEL cells assessed as reduction in viral plaque formation; assay type: functional, organism-based; details: Human alphaherpesvirus 3, strain Oka vaccine; method in brief: as §2
Influenza A virus = assay: Antiviral activity against Influenza A virus (H1N1) infected in MDCK cells assessed as reduction in viral cytopathic effect; assay type: functional, organism-based
Method in brief: (§4)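 Nearly confluent MDCK cultures were infected with 100 CCID50 of virus with compound at varying concentrations (100, 20, … μM). CPE was scored when complete in untreated infected controls.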

[11] = test system: Mammalian orthoreovirus 1; assay: Antiviral activity against Reovirus-1 infected in African green monkey Vero cells assessed as reduction in viral cytopathic effect; assay type: functional, organism-based; method in brief: as §1
Influenza B virus = assay: Antiviral activity against Influenza B virus infected in MDCK cells assessed as reduction in viral cytopathic effect; assay type: functional, organism-based; method in brief: as §4
[12] = test system: Human immunodeficiency virus 1; assay: Antiviral activity against Human immunodeficiency virus 1 LAV1 infected in primary human PBM cells after 6 days by reverse transcriptase activity-based assay; assay type: functional, organism-based
[13] = Selectivity index, ratio of CC50 for HEL cells to EC50 for thymidine kinase deficient Varicella zoster virus 07/1 infected in HEL cells; assay type: toxicity, cell-based; details: human, read-out: Ratio CC50/EC50; method in brief: as §3
[14] = test system: Vesicular stomatitis virus; assay: Antiviral activity against Vesicular stomatitis virus infected in human HeLa cells assessed as reduction in viral cytopathic effect; assay type: functional, organism-based; method in brief: as §1
Influenza A virus H3N2 = assay: Antiviral activity against Influenza A virus H3N2 infected in MDCK cells assessed as reduction in viral cytopathic effect; assay type: functional, organism-based; method in brief: as §4
Human respirovirus 3 = assay: Antiviral activity against Human parainfluenza virus 3 infected in African green monkey Vero cells assessed as reduction in viral cytopathic effect; assay type: functional, organism-based; method in brief: as §1
Coxsackievirus B4 [15] = assay: Antiviral activity against Human coxsackievirus B4 infected in human HeLa cells assessed as reduction in viral cytopathic effect; assay type: functional, organism-based; method in brief: as §1
Human coronavirus 229E = assay: Antiviral activity against Human coronavirus 229E infected in HEL cells assessed as reduction in viral cytopathic effect; assay type: functional, organism-based; method in brief: as §1

SMILES	EC50 (Vaccinia virus) [µM]	MCC [1] [µM]	CC50 (HEL) [µM]	EC50 (Human alphaherpesvirus 1 [2]) [µM]	EC50 (Human alphaherpesvirus 2) [µM]	EC50 (Human alphaherpesvirus 1 [3]) [µM]	EC50 (Human alphaherpesvirus 3 [4]) [µM]	EC50 (Human betaherpesvirus 5 [5]) [µM]	Activity (Sindbis virus)	EC50 (Human betaherpesvirus 5 [6]) [µM]	selectivity ratio [7]	Activity (Coxsackievirus B4 [8])	Activity [9]	EC50 (Human alphaherpesvirus 3 [10]) [µM]	Activity (Influenza A virus)	Activity [11]	Activity (Influenza B virus)	Activity [12]	selectivity ratio [13]	Activity [14]	also measured
Nc1ccn(C[C@@H](CO)OCP(=O)(O)O)c(=O)n1 [CIDOFOVIR]	21.3	> 300	> 300	6.5	4.1	4.6	–	–	–	–	–	–	–	–	–	–	–	–	–	–	–
Cc1cn(C/C=C/CP(=O)(OCOC(=O)C(C)(C)C)OCOC(=O)C(C)(C)C)c(=O)[nH]c1=O	30.7	≥ 100	36.4	–	6.5	–	0.43	> 41	inactive	> 41	19	inactive	inactive	1.91	inactive	inactive	inactive	inactive	85	inactive	Activity (Influenza A virus H3N2): inactive; Activity (Human respirovirus 3): inactive; Activity (Coxsackievirus B4 [15]): inactive
Cc1cn(C/C=C/C[P@](=O)(N[C@@H](C)C(=O)OCc2ccccc2)Oc2ccccc2)c(=O)[nH]c1=O	> 100	> 100	≥ 83	9.6	5.3	3.2	0.33	44.7	inactive	29.9	≥ 213	inactive	inactive	0.39	inactive	inactive	inactive	inactive	≥ 252	inactive	EC50 (Human coronavirus 229E): 24.6 µM; Activity (Influenza A virus H3N2): inactive; Activity (Human respirovirus 3): inactive; Activity (Coxsackievirus B4 [15]): inactive
Cc1cn(C/C=C/CP(=O)(OCOC(=O)C(C)C)OCOC(=O)C(C)C)c(=O)[nH]c1=O	> 200	> 200	36	4.2	6.1	2.8	0.45	83	inactive	102	29	inactive	inactive	1.26	inactive	inactive	inactive	inactive	80	inactive	Activity (Influenza A virus H3N2): inactive; Activity (Human respirovirus 3): inactive; Activity (Coxsackievirus B4 [15]): inactive
O=c1[nH]c(=O)n([C@H]2C[C@H](O)[C@@H](CO)O2)cc1/C=C/Br [BRIVUDINE]	10.8	> 300	> 300	0.081	169	420	≥ 93.8	–	–	–	> 21400	–	–	–	–	–	–	–	> 3	–	–
COC(=O)[C@H](C)NP(=O)(C/C=C/Cn1cc(C)c(=O)[nH]c1=O)Oc1ccccc1 (some centres not stated)	> 100	> 100	> 100	59	31	23.5	1.82	≥ 70	inactive	≥ 72	> 12	inactive	inactive	8.13	inactive	inactive	inactive	inactive	> 55	inactive	EC50 (Human coronavirus 229E): > 100 µM; Activity (Influenza A virus H3N2): inactive; Activity (Human respirovirus 3): inactive; Activity (Coxsackievirus B4 [15]): inactive

Source: ChEMBL document CHEMBL4196014, “Highly convergent synthesis and antiviral activity of (E)-but-2-enyl nucleoside phosphonoamidates” (Eur J Med Chem, 2018)
